The values below come from ChEMBL document CHEMBL2029207, “Vascular barrier protective effects of eckol and its derivatives” (Bioorg Med Chem Lett, 2012).

The species named for data set [1] is Mus musculus. The data set can be described thus: Antiinflammatory activity in mice assessed as inhibition of acetic acid-induced hyperpermeability at 10 uM relative to acetic acid.
The subject of data set [2] is HUVEC. The data set can be described thus: Antiinflammatory activity in HUVEC cells assessed as inhibition of LPS-induced hyperpermeability at 10 uM relative to LPS. It counts as functional. The following applies: Homo sapiens. Summed up:
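Primary HUVECs were stimulated with LPS at 100 ng/ml, with or without test agent. Permeability was read as albumin flux across the monolayer in a dual-chamber system, by ELISA at OD650. Percent inhibition is relative to LPS alone, with PBS as the negative control and kaempferol-3-O-sophoroside as the positive control. Values are mean ± S.D. of three experiments.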

For data set [3], the system named is HUVEC. The data set can be described thus: Antiinflammatory activity in HUVEC cells assessed as inhibition of LPS-induced monocyte migration at 10 uM relative to LPS. It counts as functional. As to conditions: Homo sapiens. Summed up: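 Monocyte transendothelial migration was measured across HUVECs stimulated with LPS at 100 ng/ml. The read-out was a migration index, with percent inhibition calculated against LPS alone. Controls were PBS (negative) and kaempferol-3-O-sophoroside (positive). Values are mean ± S.D. of three independent experiments.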

Data set [4] is filed under the species Mus musculus. The data set can be described thus: Antiinflammatory activity in mouse assessed as inhibition of CMC-Na-induced leukocyte migration into peritoneal cavity at 10 uM relative to CMC-Na. It counts as functional. Put shortly:
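Mice received 1.0% CMC–Na to induce leukocyte migration, with or without test agent. Leukocytes recovered from the peritoneal cavity were counted (×10^6). Percent inhibition is relative to CMC–Na alone, with PBS and kaempferol-3-O-sophoroside as controls. Values are mean ± S.D. of three experiments.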

Data set [5] relates to HUVEC. The data set can be described thus: Cytotoxicity against HUVEC cells assessed as decrease in cell viability up to 20 uM after 24 hrs. It counts as cell-based. As to conditions: human. Summed up:
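HUVECs were exposed to each agent for 24 h and then assessed in cell viability assays.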

Data set [6] concerns HUVEC. The data set can be described thus: Antiinflammatory activity in HUVEC cells assessed as inhibition of […]-induced monocyte binding to endothelial cells at 10 uM relative to control. The following applies: Homo sapiens.

Broadly, the inhibition is the drop in the measured response relative to a control, in per cent.

Calls of active or inactive are those of the source. The rule behind the calls is not given here.

In the case of `O=c1c(O[C@@H]2O[C@H](CO)[C@@H](O)[C@H](O)[C@H]2O[C@@H]2O[C@H](CO)[C@@H](O)[C@H](O)[C@H]2O)c(-c2ccc(O)cc2)oc2cc(O)cc(O)c12`, the values for the inhibition at 10 µM in the data set listed under Mus musculus [1], in the data set with HUVEC [2] and with HUVEC [3] were 73.9%, 76.6% and 69.5%, respectively. The “inhibition (INH)” value in the data set filed under Mus musculus [4] was 69.6%.
In the case of `CC(=O)Oc1cc(OC(C)=O)cc(Oc2c(OC(C)=O)cc(OC(C)=O)c3c2Oc2c(OC(C)=O)cc(Oc4c(OC(C)=O)cc(Oc5c(OC(C)=O)cc(OC(C)=O)c6c5Oc5c(OC(C)=O)cc(OC(C)=O)cc5O6)cc4OC(C)=O)cc2O3)c1`, the inhibition at 10 µM stood at 59.5% in the data set listed under Mus musculus [1], 49.5% with HUVEC [2] and 50.3% in the data set on HUVEC [3]. The Activity result with HUVEC [5] was “Non-toxic”. For the same compound, the “inhibition (INH)” value in the data set listed under Mus musculus [4] came to 56.7%.
For `Oc1cc(O)cc(Oc2c(O)cc(O)c3c2Oc2c(O)cc(Oc4c(O)cc(Oc5c(O)cc(O)c6c5Oc5c(O)cc(O)cc5O6)cc4O)cc2O3)c1` [DIECKOL], the results for the inhibition at 10 µM in the data set filed under Mus musculus [1], with HUVEC [2] and in the data set with HUVEC [3] were 74.4%, 74.9% and 71.3%, respectively. Further, the Activity entry with HUVEC [5] is “Non-toxic”. Further, in the data set filed under Mus musculus [4], the “inhibition (INH)” value came out at 69.9%.
Consider `Oc1cc(O)cc(Oc2c(O)cc(O)c3c2Oc2c(O)cc(O)cc2O3)c1` [ECKOL], for which the results for the inhibition at 10 µM in the data set listed under Mus musculus [1], with HUVEC [2] and with HUVEC [3] were 52%, 56.5% and 59.6%, respectively. In the data set on HUVEC [5], the Activity entry is “Non-toxic”. Moreover, the “inhibition (INH)” value in the data set filed under Mus musculus [4] amounted to 61.7%. Moreover, in the data set on HUVEC [6], the inhibition result is “Active”.
In the case of `COc1cc(OC)cc(Oc2c(OC)cc(OC)c3c2Oc2c(OC)cc(Oc4c(OC)cc(Oc5c(OC)cc(OC)c6c5Oc5c(OC)cc(OC)cc5O6)cc4OC)cc2O3)c1`, the inhibition at 10 µM in the data set filed under Mus musculus [1] amounted to 34.7%; in the data set with HUVEC [2], 33%; in the data set with HUVEC [3], 37.6%. In addition, the Activity entry in the data set on HUVEC [5] was “Non-toxic”. In addition, in the data set filed under Mus musculus [4], the “inhibition (INH)” value is recorded as 32.4%.
